{"source": "ChEMBL document CHEMBL4033794", "about": "“Discovery of Trifluoromethyl Glycol Carbamates as Potent and Selective Covalent Monoacylglycerol Lipase (MAGL) Inhibitors for Treatment of Neuroinflammation” (J Med Chem, 2018)", "key": {"[1]": {"experiment": "Plasma clearance in non-human primate at 1 mg/kg, iv administered via cephalic vein measured up to 24 hrs post dose by HPLC-MS/MS analysis", "assay_type": "ADME, organism-based, Macaca mulatta", "conditions": "rhesus monkey", "method_in_brief": "(§1)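 Fasted male non-human primates (n = 2), fed ~1 h post-dose; 1 mg/kg IV bolus via saphenous or cephalic vein in 3% DMA/10% Solutol HS15/10% Miglyol/77% of 20% SBECD, 0.5 mL/kg. Femoral blood pre-dose and 0.083–24 h; plasma HPLC-MS/MS; non-compartmental analysis.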"}, "[2]": {"experiment": "Volume of distribution in Wistar Hannover rat at 1 mg/kg, iv administered as bolus dose via jugular vein cannula measured up to 24 hrs post dose by HPLC-MS/MS analysis", "assay_type": "ADME, organism-based", "conditions": "in vivo", "method_in_brief": "(§2)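 Rats (n = 2) given 1 mg/kg IV bolus via jugular vein cannula, solution in 3% DMA/10% Solutol HS15/10% Miglyol/77% of 20% SBECD in water, 1 mL/kg. Carotid cannula blood pre-dose and 0.083–24 h; plasma by HPLC-MS/MS; non-compartmental analysis.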"}, "[3]": {"experiment": "Volume of distribution in non-human primate at 1 mg/kg, iv administered via cephalic vein measured up to 24 hrs post dose by HPLC-MS/MS analysis", "assay_type": "ADME, organism-based, Macaca mulatta", "conditions": "rhesus monkey, in vivo", "method_in_brief": "as §1"}, "[4]": {"experiment": "Drug metabolism in human hepatocytes assessed as glucuronide conjugate formation", "assay_type": "ADME, cell-based, Hepatocyte"}, "[5]": {"experiment": "Unbound fraction in C57BL6J mouse brain at 1 mg/kg, sc measured up to 24 hrs post dose by HPLC-MS/MS analysis", "assay_type": "ADME, organism-based"}, "[6]": {"experiment": "Intrinsic clearance in human hepatocytes", "assay_type": "ADME, cell-based, Hepatocyte", "conditions": "read-out: CLH", "method_in_brief": "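Substrate depletion in cryopreserved human hepatocytes; scaled intrinsic clearance in mL/min/kg.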"}, "CYP2C9": {"biological_target": "CYP2C9 (Homo sapiens, UniProt P11712)", "sequence (P11712 whole entry, canonical isoform)": "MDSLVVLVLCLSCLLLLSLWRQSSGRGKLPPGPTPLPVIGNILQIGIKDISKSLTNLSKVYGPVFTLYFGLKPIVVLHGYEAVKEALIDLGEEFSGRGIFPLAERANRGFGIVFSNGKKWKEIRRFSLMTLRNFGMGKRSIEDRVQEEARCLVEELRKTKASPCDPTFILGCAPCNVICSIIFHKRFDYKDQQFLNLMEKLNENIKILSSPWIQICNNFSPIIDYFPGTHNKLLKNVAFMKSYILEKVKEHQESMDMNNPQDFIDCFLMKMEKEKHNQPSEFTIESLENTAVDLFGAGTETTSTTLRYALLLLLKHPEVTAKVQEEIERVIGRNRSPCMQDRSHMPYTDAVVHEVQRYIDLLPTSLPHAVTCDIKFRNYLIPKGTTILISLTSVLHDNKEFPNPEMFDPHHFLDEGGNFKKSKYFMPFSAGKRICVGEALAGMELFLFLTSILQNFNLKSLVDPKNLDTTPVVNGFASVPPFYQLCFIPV", "experiment": "Inhibition of CYP2C9 (unknown origin) at 3 uM", "assay_type": "ADME", "method_in_brief": "(§3)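 Competitive inhibition screen of CYP3A4, 2D6, 2C9, 2C8 and 1A2 using isoform-relevant probe substrates, compound at 3 μM.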"}, "[7]": {"experiment": "Ratio of unbound AUClast in C57BL6J mouse brain to plasma at 1 mg/kg, sc measured up to 24 hrs post dose by HPLC-MS/MS analysis", "conditions": "brain and plasma"}, "[8]": {"experiment": "Plasma clearance in Beagle dog at 1 mg/kg, iv administered via cephalic vein measured up to 24 hrs post dose by HPLC-MS/MS analysis", "assay_type": "ADME, organism-based, Canis lupus familiaris", "method_in_brief": "(§4)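 Fasted male beagles (n = 2), fed ~4 h post-dose, given 1 mg/kg IV bolus via cephalic vein in 3% DMA/10% Solutol HS15/10% Miglyol/77% of 20% SBECD, 0.5 mL/kg. Jugular blood pre-dose and 0.083–24 h; plasma HPLC-MS/MS; non-compartmental analysis.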"}, "Mus musculus [9]": {"test_system": "Mus musculus", "experiment": "Anti-inflammatory activity in C57BL6J mouse assessed as reduction in LPS-induced IL-1beta levels in brain at 1 mg/kg, sc administered 30 mins after LPS challenge measured at 4 hrs post LPS challenge", "assay_type": "functional, organism-based"}, "[10]": {"experiment": "Volume of distribution in Beagle dog at 1 mg/kg, iv administered via cephalic vein measured up to 24 hrs post dose by HPLC-MS/MS analysis", "assay_type": "ADME, organism-based, Canis lupus familiaris", "conditions": "in vivo", "method_in_brief": "as §4"}, "[11]": {"experiment": "Half life in Wistar Hannover rat at 1 mg/kg, iv administered as bolus dose via jugular vein cannula measured up to 24 hrs post dose by HPLC-MS/MS analysis", "assay_type": "ADME, organism-based", "conditions": "in vivo", "method_in_brief": "as §2"}, "CYP3A4": {"biological_target": "CYP3A4 (Homo sapiens, UniProt P08684)", "sequence (P08684 whole entry)": "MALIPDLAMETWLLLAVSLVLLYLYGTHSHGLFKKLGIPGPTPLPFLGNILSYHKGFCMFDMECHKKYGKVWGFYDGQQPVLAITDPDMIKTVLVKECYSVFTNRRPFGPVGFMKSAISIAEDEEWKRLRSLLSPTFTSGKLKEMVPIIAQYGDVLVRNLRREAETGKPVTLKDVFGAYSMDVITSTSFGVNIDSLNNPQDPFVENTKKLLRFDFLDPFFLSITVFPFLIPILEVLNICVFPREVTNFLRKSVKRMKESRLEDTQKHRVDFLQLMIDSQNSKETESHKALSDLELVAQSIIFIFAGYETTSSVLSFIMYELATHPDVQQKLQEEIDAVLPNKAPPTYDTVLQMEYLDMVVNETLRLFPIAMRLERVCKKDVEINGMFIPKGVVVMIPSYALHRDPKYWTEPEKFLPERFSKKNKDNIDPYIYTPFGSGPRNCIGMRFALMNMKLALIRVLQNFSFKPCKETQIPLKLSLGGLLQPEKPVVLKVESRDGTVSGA", "experiment": "Inhibition of CYP3A4 (unknown origin) at 3 uM", "assay_type": "ADME", "method_in_brief": "as §3"}, "[12]": {"experiment": "Half life in non-human primate at 1 mg/kg, iv administered via cephalic vein measured up to 24 hrs post dose by HPLC-MS/MS analysis", "assay_type": "ADME, organism-based, Macaca mulatta", "conditions": "rhesus monkey, in vivo", "method_in_brief": "as §1"}, "[13]": {"experiment": "Thermodynamic solubility of the compound at pH 6.5 after 24 hrs", "assay_type": "physicochemical", "conditions": "buffer, read-out: Therm_solubility"}, "CYP2D6": {"biological_target": "CYP2D6 (Homo sapiens, UniProt P10635)", "sequence (P10635 whole entry)": "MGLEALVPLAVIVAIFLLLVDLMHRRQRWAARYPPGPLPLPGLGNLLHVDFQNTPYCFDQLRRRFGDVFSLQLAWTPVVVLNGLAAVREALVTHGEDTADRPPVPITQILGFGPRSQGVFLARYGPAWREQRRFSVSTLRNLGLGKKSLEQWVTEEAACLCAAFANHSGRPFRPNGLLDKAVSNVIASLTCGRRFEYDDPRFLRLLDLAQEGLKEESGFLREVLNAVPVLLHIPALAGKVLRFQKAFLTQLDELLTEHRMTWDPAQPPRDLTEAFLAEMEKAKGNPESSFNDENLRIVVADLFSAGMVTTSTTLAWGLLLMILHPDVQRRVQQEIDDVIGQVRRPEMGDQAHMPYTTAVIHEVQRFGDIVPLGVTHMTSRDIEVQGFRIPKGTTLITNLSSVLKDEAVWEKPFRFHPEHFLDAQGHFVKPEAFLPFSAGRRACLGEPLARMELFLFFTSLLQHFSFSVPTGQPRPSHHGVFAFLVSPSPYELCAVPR", "experiment": "Inhibition of CYP2D6 (unknown origin) at 3 uM", "assay_type": "ADME", "method_in_brief": "as §3"}, "Mus musculus [14]": {"organism": "Mus musculus", "conditions": "C57BL6J, 1 mg/kg"}, "Cannabinoid receptor 1": {"biological_target": "Cannabinoid receptor 1 (Homo sapiens, UniProt P21554)", "sequence (P21554 whole entry)": "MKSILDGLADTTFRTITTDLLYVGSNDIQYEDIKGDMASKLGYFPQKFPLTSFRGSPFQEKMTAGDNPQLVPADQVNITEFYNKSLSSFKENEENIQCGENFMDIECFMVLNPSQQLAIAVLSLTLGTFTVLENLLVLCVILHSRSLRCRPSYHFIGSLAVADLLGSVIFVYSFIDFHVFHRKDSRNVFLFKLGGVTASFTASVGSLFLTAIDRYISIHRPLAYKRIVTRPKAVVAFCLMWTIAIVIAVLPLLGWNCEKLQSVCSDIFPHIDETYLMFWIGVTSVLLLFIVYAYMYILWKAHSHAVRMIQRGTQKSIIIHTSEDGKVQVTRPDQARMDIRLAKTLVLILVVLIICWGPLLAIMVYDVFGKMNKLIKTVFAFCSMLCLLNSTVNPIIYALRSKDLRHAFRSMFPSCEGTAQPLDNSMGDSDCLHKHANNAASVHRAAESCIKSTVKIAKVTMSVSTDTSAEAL", "experiment": "Agonist activity at human CB1 receptor expressed in CHOK1 cells assessed as […] after 20 mins by HTRF assay", "assay_type": "functional, cell-based"}, "[15]": {"experiment": "Half life in Beagle dog at 1 mg/kg, iv administered via cephalic vein measured up to 24 hrs post dose by HPLC-MS/MS analysis", "assay_type": "ADME, organism-based, Canis lupus familiaris", "conditions": "in vivo"}, "[16]": {"experiment": "Intrinsic clearance in human liver microsomes", "assay_type": "ADME, microsome", "conditions": "read-out: CLH", "method_in_brief": "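Substrate depletion in human liver microsomes; intrinsic clearance scaled to mL/min/kg.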"}, "[17]": {"experiment": "Apprent permeability in RRCK cells", "assay_type": "ADME, cell-based, Canis lupus familiaris, MDCKII-LE", "conditions": "dog, MDCK"}, "CYP2C8": {"biological_target": "T1, CYP2C8 (Homo sapiens, UniProt P10632)", "T1 sequence (P10632 whole entry)": "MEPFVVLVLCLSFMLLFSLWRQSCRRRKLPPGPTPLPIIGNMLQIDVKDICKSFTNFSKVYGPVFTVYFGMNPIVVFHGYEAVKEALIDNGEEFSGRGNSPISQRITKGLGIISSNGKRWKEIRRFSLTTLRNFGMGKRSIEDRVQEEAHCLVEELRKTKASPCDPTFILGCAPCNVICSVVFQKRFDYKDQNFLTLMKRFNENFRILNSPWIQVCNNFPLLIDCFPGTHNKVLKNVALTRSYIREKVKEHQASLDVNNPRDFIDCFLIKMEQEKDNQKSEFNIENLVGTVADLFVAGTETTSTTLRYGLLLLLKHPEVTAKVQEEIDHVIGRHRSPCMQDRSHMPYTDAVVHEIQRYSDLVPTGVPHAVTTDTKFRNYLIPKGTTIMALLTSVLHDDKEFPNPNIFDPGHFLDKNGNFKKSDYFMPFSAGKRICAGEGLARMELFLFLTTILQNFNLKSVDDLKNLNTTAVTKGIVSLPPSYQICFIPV", "experiment": "Inhibition of CYP2C8 (unknown origin) at 3 uM", "assay_type": "ADME", "method_in_brief": "as §3"}}, "note": "pEC50: −log10 of the molar value. Active and inactive are the calls of the source. The rule behind the calls is not given here."}
{"smiles": "O=C(O[C@H](CO)C(F)(F)F)N1C[C@@H]2[C@H](C1)[C@H]2c1ccn(-c2ccc(F)cc2)n1", "values": [{"measurement": "clearance", "setting": "[1]", "value": 16, "unit": "mL/min/kg"}, {"measurement": "Vd", "setting": "[2]", "value": 3.1, "unit": "L/kg"}, {"measurement": "Vd", "setting": "[3]", "value": 1.5, "unit": "L/kg"}, {"measurement": "Drug metabolism", "setting": "[4]", "value": "Metabolite_Detected"}, {"measurement": "fraction unbound at 24 h", "setting": "[5]", "value": 0.00775}, {"measurement": "CLint scaled", "setting": "[6]", "value": 52, "unit": "mL/min/kg"}, {"measurement": "inhibition at 3 µM", "setting": "CYP2C9", "value": "< 10", "unit": "%"}, {"measurement": "Kp uu at 24 h", "setting": "[7]", "value": 1.4}, {"measurement": "clearance", "setting": "[8]", "value": 21, "unit": "mL/min/kg"}, {"measurement": "Activity", "setting": "Mus musculus [9]", "value": "Active"}, {"measurement": "Vd", "setting": "[10]", "value": 1.6, "unit": "L/kg"}, {"measurement": "half-life", "setting": "[11]", "value": 1.3, "unit": "h"}, {"measurement": "inhibition at 3 µM", "setting": "CYP3A4", "value": "< 10", "unit": "%"}, {"measurement": "half-life", "setting": "[12]", "value": 1.7, "unit": "h"}, {"measurement": "solubility thermodynamic at 24 h", "setting": "[13]", "value": 25, "unit": "µM"}, {"measurement": "inhibition at 3 µM", "setting": "CYP2D6", "value": "< 10", "unit": "%"}, {"measurement": "inhibition", "setting": "Mus musculus [14]", "value": "Active"}, {"measurement": "pEC50", "setting": "Cannabinoid receptor 1", "value": 5.82}, {"measurement": "half-life", "setting": "[15]", "value": 1.7, "unit": "h"}, {"measurement": "CLint scaled", "setting": "[16]", "value": "< 8", "unit": "mL/min/kg"}, {"measurement": "Papp", "setting": "[17]", "value": 21, "unit": "×10⁻⁶ cm/s"}, {"measurement": "inhibition at 3 µM", "setting": "CYP2C8", "value": "< 10", "unit": "%"}]}
